The record followed here is ChEMBL document CHEMBL3399974, “Discovery and SAR of novel series of imidazopyrimidinones and dihydroimidazopyrimidinones as positive allosteric modulators of the metabotropic glutamate receptor 5 (mGlu5)” (Bioorg Med Chem Lett, 2015).

Series [1] deals with Metabotropic glutamate receptor 5 (Rattus norvegicus) (UniProt P31424). Put plainly: Positive allosteric modulation at rat mGluR5 expressed in HEK293 cells assessed as amplitude of response at 30 uM by calcium mobilization assay relative to glutamate. It counts as functional, cell-based. The method, boiled down: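 HEK293 cells stably expressing rat mGlu5 were used in a calcium mobilization assay. Test compound was given at 30 µM, and response amplitude is expressed as percent of the maximal response to 100 µM glutamate. Values are the average of three or more independent determinations.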
Background: Calcium flux is commonly read through the fluorescence of an indicator in the cells.

The target of series [2] is T1, Metabotropic glutamate receptor 5 (Rattus norvegicus, UniProt P31424). Put plainly: Positive allosteric modulation at rat mGluR5 expressed in HEK293 cells by calcium mobilization assay. The series is classed as functional, cell-based. The method, boiled down:
(§1)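 HEK293 cells stably expressing rat mGlu5 were run in a 'triple add' calcium mobilization assay that detects agonism, PAM and NAM activity together. Response amplitude was expressed as % of the maximal response to 100 µM glutamate. Values are the mean of three or more independent determinations.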

The nature of series [3]: Drug metabolism in rat liver microsomes assessed as compound metabolized at 1 uM after 15 mins. The series is classed as ADME. The following applies: read-out: Drug metabolism. An outline of the steps: (§2)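 Test compound at 1 µM was incubated for 15 min with liver microsomes (human for HLM, rat for RLM). Read-out was % of compound metabolized.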
In general terms: Microsomes from liver hold many membrane-bound enzymes, among them those of drug oxidation.

Series [4] is described as follows: Drug metabolism in human liver microsomes assessed as compound metabolized at 1 uM after 15 mins. It counts as ADME. The following applies: read-out: Drug metabolism. The method, boiled down: as §2
Series [5] concerns the target T1, Metabotropic glutamate receptor 5. Put plainly: Negative allosteric modulation at rat mGluR5 expressed in HEK293 cells by calcium mobilization assay. It counts as functional, cell-based. The method, boiled down: as §1
Series [6] deals with Metabotropic glutamate receptor 5 (Rattus norvegicus) (UniProt P31424). Put plainly: Negative allosteric modulation at rat mGluR5 expressed in HEK293 cells by calcium mobilization assay relative to glutamate. The settings on record: 30 uM.
For series [7], the target named is Metabotropic glutamate receptor 6 (Homo sapiens, UniProt O15303). Put plainly: Positive allosteric modulation at mGluR6 (unknown origin).
Series [8] in a line: Plasma protein binding in human. The series is classed as ADME, cell-free.
Series [9] has as its target Metabotropic glutamate receptor 8 (Homo sapiens, UniProt O00222). Kind of series: Positive allosteric modulation at mGluR8 (unknown origin).
Series [10] deals with Metabotropic glutamate receptor 3 (Homo sapiens, UniProt Q14832). Kind of series: Negative allosteric modulation at mGluR3 (unknown origin).
Series [11] in a line: Plasma protein binding in rat. The series is classed as ADME, cell-free.
The target of series [12] is Metabotropic glutamate receptor 7 (Homo sapiens, UniProt Q14831). Put plainly: Positive allosteric modulation at mGluR7 (unknown origin).
Series [13] addresses Metabotropic glutamate receptor 1 (Homo sapiens, UniProt Q13255). Kind of series: Positive allosteric modulation at mGluR1 (unknown origin).
Series [14] has as its target Metabotropic glutamate receptor 2 (Homo sapiens, UniProt Q14416). Kind of series: Positive allosteric modulation at mGluR2 (unknown origin).
Series [15] addresses Metabotropic glutamate receptor 4 (Homo sapiens, UniProt Q14833). Put plainly: Positive allosteric modulation at mGluR4 (unknown origin).

A word on the Emax: it is the size of the effect at its maximum, as opposed to the concentration needed. As usually defined, the EC50 is the concentration at which the effect is half-maximal.

Sequence of Metabotropic glutamate receptor 5 (Rattus norvegicus) (P31424 21-1203 limits assumed): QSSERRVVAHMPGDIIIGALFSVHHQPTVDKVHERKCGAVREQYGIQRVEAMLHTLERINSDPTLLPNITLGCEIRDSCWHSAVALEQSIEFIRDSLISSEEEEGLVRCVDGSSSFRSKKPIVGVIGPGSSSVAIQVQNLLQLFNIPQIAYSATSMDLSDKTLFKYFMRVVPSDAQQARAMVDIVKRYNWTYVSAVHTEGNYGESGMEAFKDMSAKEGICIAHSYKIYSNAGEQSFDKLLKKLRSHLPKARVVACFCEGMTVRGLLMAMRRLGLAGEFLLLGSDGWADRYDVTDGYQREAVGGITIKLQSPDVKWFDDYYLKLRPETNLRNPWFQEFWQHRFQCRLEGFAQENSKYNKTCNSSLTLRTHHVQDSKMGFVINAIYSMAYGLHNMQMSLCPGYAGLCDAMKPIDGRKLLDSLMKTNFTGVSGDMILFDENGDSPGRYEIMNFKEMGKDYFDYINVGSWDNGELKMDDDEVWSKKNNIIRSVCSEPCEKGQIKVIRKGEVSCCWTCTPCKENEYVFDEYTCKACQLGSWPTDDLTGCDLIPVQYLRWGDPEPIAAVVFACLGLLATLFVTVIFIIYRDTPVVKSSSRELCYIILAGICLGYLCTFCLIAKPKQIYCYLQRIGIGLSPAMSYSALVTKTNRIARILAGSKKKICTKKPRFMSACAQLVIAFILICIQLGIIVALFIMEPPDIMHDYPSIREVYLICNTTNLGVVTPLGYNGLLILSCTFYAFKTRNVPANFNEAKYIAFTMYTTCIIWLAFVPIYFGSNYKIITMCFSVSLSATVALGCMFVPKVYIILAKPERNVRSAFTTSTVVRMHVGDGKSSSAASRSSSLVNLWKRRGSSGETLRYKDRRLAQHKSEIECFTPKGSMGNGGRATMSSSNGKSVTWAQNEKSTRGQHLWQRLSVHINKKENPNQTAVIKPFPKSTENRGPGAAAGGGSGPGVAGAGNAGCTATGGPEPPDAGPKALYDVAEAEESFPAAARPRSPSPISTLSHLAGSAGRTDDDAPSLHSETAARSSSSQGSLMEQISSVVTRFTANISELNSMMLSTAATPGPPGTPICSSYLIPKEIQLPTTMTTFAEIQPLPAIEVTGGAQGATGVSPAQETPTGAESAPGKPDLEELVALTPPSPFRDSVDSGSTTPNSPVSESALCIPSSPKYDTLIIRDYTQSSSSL
T1 sequence (P31424 whole entry): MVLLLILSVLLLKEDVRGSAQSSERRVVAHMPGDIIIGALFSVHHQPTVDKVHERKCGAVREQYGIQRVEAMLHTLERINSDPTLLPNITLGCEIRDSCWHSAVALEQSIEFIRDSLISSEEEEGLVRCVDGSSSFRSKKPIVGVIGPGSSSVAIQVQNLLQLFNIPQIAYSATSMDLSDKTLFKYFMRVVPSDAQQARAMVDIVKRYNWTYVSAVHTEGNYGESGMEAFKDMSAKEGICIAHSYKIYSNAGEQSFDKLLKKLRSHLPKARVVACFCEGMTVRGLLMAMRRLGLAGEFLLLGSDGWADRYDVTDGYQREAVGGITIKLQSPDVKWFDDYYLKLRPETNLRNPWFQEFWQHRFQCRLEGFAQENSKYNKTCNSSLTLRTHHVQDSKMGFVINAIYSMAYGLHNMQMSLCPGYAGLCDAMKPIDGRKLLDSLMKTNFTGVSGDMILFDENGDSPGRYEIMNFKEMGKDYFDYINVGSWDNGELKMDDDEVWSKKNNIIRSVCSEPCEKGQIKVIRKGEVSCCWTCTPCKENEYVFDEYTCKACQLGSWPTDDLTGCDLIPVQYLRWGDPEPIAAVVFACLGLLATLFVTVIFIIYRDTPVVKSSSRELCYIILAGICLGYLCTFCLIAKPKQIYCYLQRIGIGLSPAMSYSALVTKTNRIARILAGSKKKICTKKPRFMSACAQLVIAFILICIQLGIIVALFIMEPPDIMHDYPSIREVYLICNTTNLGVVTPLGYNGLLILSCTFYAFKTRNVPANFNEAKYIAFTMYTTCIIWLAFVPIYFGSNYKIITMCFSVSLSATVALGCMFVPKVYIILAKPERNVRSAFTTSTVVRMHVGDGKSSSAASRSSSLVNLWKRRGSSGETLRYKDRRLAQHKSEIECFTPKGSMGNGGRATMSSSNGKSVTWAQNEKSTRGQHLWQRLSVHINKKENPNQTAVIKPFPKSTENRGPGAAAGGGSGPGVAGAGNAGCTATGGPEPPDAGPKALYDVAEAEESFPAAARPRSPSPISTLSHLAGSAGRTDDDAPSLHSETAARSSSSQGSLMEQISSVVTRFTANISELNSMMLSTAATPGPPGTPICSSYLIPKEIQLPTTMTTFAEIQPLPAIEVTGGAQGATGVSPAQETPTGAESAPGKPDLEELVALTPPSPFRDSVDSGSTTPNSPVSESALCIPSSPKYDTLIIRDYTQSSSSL
Sequence of Metabotropic glutamate receptor 3 (Q14832 whole entry): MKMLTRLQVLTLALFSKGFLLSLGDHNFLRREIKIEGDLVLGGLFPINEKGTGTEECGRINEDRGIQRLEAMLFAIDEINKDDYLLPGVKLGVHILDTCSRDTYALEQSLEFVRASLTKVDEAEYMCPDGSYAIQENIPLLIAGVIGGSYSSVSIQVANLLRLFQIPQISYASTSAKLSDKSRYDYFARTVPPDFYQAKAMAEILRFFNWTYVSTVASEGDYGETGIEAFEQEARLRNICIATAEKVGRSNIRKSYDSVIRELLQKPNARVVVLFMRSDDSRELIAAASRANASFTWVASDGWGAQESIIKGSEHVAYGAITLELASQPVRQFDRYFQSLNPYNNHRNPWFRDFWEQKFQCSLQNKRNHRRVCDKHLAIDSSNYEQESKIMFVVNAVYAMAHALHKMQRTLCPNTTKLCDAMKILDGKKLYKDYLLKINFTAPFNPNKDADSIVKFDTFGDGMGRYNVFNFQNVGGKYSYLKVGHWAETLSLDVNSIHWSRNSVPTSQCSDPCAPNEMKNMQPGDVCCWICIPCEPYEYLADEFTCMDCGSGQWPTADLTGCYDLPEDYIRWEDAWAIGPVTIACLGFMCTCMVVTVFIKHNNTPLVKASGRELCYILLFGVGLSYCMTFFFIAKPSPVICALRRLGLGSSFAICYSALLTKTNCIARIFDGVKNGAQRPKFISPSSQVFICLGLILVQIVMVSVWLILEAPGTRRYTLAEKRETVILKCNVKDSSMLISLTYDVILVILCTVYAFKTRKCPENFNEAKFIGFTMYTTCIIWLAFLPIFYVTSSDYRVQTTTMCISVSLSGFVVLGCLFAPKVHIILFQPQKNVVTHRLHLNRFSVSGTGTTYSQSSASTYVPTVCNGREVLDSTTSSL
Sequence of Metabotropic glutamate receptor 6 (O15303 whole entry): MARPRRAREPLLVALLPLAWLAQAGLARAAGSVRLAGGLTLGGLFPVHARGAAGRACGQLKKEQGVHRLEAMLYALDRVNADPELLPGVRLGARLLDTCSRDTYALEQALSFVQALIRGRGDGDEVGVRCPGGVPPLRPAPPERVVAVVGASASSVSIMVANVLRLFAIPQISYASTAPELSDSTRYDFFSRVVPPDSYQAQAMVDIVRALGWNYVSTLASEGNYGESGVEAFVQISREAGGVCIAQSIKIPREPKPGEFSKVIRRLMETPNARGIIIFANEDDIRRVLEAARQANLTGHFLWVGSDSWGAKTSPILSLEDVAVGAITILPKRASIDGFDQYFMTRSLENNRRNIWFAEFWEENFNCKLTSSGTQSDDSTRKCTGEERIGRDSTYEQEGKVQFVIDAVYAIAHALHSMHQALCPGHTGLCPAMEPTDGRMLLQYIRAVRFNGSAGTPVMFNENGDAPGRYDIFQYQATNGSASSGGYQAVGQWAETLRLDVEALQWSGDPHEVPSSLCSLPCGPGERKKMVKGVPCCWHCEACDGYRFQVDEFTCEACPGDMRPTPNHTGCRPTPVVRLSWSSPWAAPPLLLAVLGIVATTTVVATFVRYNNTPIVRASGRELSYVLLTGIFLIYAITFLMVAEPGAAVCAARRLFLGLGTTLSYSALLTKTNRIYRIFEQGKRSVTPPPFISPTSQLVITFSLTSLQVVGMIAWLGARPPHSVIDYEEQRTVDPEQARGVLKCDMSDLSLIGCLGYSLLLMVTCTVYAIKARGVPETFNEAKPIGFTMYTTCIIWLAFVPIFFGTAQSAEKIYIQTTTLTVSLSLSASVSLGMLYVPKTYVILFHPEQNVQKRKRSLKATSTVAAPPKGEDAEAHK
Sequence of Metabotropic glutamate receptor 2 (Q14416 whole entry): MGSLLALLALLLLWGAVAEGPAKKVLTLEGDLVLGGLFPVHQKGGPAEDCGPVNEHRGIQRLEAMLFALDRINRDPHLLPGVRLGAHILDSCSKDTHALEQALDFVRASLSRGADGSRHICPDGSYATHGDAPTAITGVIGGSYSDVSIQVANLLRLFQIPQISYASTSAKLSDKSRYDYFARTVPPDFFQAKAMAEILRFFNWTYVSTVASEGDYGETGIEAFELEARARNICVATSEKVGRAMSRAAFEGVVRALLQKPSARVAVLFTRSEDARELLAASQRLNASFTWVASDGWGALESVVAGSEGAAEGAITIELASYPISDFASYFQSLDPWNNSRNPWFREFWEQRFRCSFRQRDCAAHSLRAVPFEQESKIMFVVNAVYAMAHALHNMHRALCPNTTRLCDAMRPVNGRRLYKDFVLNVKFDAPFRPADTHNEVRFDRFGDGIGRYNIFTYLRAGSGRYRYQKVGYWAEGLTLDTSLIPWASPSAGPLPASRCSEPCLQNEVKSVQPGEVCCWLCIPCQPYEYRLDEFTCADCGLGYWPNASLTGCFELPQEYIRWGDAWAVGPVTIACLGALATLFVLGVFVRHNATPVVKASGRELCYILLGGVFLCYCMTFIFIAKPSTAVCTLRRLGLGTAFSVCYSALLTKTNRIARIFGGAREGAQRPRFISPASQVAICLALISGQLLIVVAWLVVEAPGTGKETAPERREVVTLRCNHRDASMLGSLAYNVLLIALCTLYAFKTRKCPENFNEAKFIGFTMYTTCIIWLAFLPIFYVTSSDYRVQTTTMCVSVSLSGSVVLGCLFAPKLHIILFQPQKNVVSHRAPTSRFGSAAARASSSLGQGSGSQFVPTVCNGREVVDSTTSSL

Consider `Cc1cc2nc(COc3ccccc3)cn2c(=O)n1-c1ccc(F)cc1`, for which the Emax in series [1] was 60%. The EC50 in series [2] worked out at 2070 nM.

As to `Cc1cc(-n2ccc3nc(COc4ccccc4)cn3c2=O)ncc1F`, the Emax in series [1] is 77%. In addition, the EC50 in series [2] stood at 435 nM. Also, the metabolised at 0.25 h, 1 µM in series [3] amounted to 49%; in series [4] it was 17%.

Turning to `Cc1cc(N2CCc3nc(COc4ccccc4)cn3C2=O)ccc1F`, the Emax in [1] turned out to be 91%. Further, the EC50 in series [2] came to 130 nM. The metabolised at 0.25 h, 1 µM in series [3] was found to be 37%; in series [4], 10%.

Take `O=c1n(-c2ccc(F)cc2)ccc2nc(COc3cccnc3)cn12`: in [1], the Emax came out at 65%. For the same compound, the EC50 in series [2] is greater than 10000 nM.

For the compound `Cc1cn(-c2ccc(F)cc2)c(=O)n2cc(COc3ccccc3)nc12`, the IC50 in series [5] (read-out: IC50) was determined as 1000 nM; in series [6] it was 16 nM. The metabolised at 0.25 h, 1 µM in [3] was determined as 71%; in [4], 36%.

As for `O=c1n(-c2ccc(F)cc2)ccc2nc(COc3cccc(F)c3)cn12`, the Emax in series [1] stood at 91%. Besides, in series [2], the concentration giving a half-maximal response (EC50) is 230 nM. Besides, the metabolised at 0.25 h, 1 µM in series [3] was 28%; in [4], 13%.

With `Cc1c(COc2ccccc2)nc2n1C(=O)N(c1ccc(F)cc1)CC2`, the IC50 in [5] (read-out: pIC50 (converted)) is 525 nM; in [6], 529 nM. For the same compound, the results for the metabolised at 0.25 h, 1 µM in [3] and in series [4] were 46% and 21%, respectively.

As for `O=C1N(c2ccc(F)cn2)CCc2nc(COc3ccccc3)cn21`, the Emax in series [1] was 66%. In addition, the EC50 in series [2] came to 359 nM. Further, the metabolised at 0.25 h, 1 µM came out at 14% in series [3] and 1% in series [4].

As to `O=c1n(-c2ccc(F)cc2)ccc2nc(COc3ccccc3)c(Cl)n12`, the IC50 stood at 218 nM in [5] (read-out: IC50) and 5 nM in series [6]. Moreover, the metabolised at 0.25 h, 1 µM is 73% in [3] and 6% in series [4].

Regarding `O=c1n(CC2CC2)ccc2nc(COc3ccccc3)cn12`, the Emax in series [1] is 47%. Besides, the EC50 in series [2] was found to be 1120 nM.

As to `O=c1n(-c2ccc(F)cc2)ccc2nc(COc3ccc(F)cc3)cn12`, the Emax in [1] came out at 85%. The EC50 in [2] amounted to 375 nM. The metabolised at 0.25 h, 1 µM in [3] turned out to be 29%; in series [4], 11%.

For `Cc1cccc(OCc2cn3c(n2)CCN(c2ccc(F)cc2)C3=O)c1`, in series [1], the Emax was determined as 47%. Besides, the EC50 in series [2] was found to be 285 nM.

With `CN(C)c1cccc(-n2ccc3nc(COc4ccccc4)cn3c2=O)n1`, in series [1], the Emax is 87%. Further, the EC50 in series [2] stood at 284 nM. The metabolised at 0.25 h, 1 µM is 90% in series [3] and 66% in series [4].

Take `O=c1n(-c2ccc(F)cc2)ccc2nc(COc3ccccc3)cn12`: the EC50 is greater than 10000 nM in series [7]; greater than 10000 nM in [9]; 310 nM in [2]; greater than 10000 nM in series [12]; greater than 10000 nM in series [13]; greater than 10000 nM in series [14]. Moreover, in series [15], the half-maximal effective concentration (EC50) was greater than 10000 nM. For the same compound, the PPB in [8] turned out to be 96.4%; in series [11], 93.1%. Moreover, the Emax in [1] was 83%. The same compound registered an IC50 in series [10] of 630 nM. Moreover, the metabolised at 0.25 h, 1 µM is 27% in series [3] and 14% in [4].

With `Cc1ccc(N2CCc3nc(COc4ccccc4)cn3C2=O)nc1`, in series [1], the Emax came out at 74%. Moreover, in [2], the EC50 was 485 nM. Besides, the metabolised at 0.25 h, 1 µM in [3] was found to be 98%; in [4], 35%.

For the compound `O=c1n(-c2cccc(F)c2)ccc2nc(COc3ccccc3)cn12`, the maximal response (Emax) in series [1] is 69%. Also, the concentration for a half-maximal effect (EC50) in series [2] is 514 nM. Also, the results for the metabolised at 0.25 h, 1 µM in series [3] and in series [4] were 71% and 47%, respectively.

Turning to `O=C1N(c2ccc(F)cc2)CCc2nc(COc3ccc(F)cc3)cn21`, the maximal effect (Emax) in series [1] was determined as 88%. The EC50 in series [2] turned out to be 197 nM. Also, the metabolised at 0.25 h, 1 µM turned out to be 11% in [3] and 3% in [4].

`Cc1cccc(-n2ccc3nc(COc4ccccc4)cn3c2=O)n1`: the Emax in series [1] turned out to be 64%. Also, in [2], the EC50 was determined as 3580 nM.

Regarding `Cn1ccc2nc(COc3ccccc3)cn2c1=O`, the Emax in series [1] was determined as 67%. Further, the EC50 in [2] was greater than 10000 nM.

`O=c1n(Cc2ccccc2)ccc2nc(COc3ccccc3)cn12`: the maximal response (Emax) in [1] was determined as 93%. In addition, in [2], the concentration giving a half-maximal response (EC50) amounted to 1590 nM.

As to `O=c1[nH]ccc2nc(COc3ccccc3)cn12`, the Emax in [1] was 19%. Also, the EC50 in series [2] is greater than 30000 nM.

As to `Cc1cc(N2CCc3nc(COc4ccccc4)cn3C2=O)ncc1F`, the Emax in series [1] is 87%. Further, the EC50 in series [2] amounted to 371 nM.

With `Cc1ccnc(-n2ccc3nc(COc4ccccc4)cn3c2=O)c1`, the Emax in [1] was 64%. In addition, the EC50 in series [2] came to 5100 nM.

On to `Cc1nc(N2CCc3nc(COc4ccccc4)cn3C2=O)ccc1F`, for which, in [1], the Emax amounted to 91%. The EC50 in series [2] is 183 nM. Also, the metabolised at 0.25 h, 1 µM worked out at 93% in [3] and 31% in series [4].

Turning to `O=c1n(-c2ccc(F)cc2)ccc2nc(COc3ccccn3)cn12`, in [1], the Emax was 88%. Moreover, the EC50 in series [2] amounted to 3170 nM.

On to `O=C1N(c2ccc(F)cc2)CCc2nc(COc3cccc(F)c3)cn21`, for which, in [1], the maximal effect (Emax) was determined as 72%. Besides, the EC50 in series [2] came to 69 nM. Also, the metabolised at 0.25 h, 1 µM in [3] was determined as 29%; in series [4], 0%.

For `O=c1n(-c2ccc(F)c(F)c2)ccc2nc(COc3ccccc3)cn12`, the Emax in [1] came to 93%. For the same compound, the EC50 in series [2] turned out to be 230 nM.

`Cc1cccc(OCc2cn3c(=O)n(-c4ccc(F)cc4)ccc3n2)c1`: the Emax in series [1] is 30%. The EC50 in series [2] turned out to be 344 nM.

For the compound `O=c1n(-c2ccc(F)cn2)ccc2nc(COc3ccccc3)cn12`, the Emax in [1] was 87%. Further, the EC50 in [2] was 587 nM.

On to `Cc1ccc(-n2ccc3nc(COc4ccccc4)cn3c2=O)nc1`, for which, in series [1], the maximal effect (Emax) was 84%. Also, in [2], the EC50 stood at 2000 nM.

For the compound `Cc1nc(-n2ccc3nc(COc4ccccc4)cn3c2=O)ccc1F`, the Emax in series [1] was 77%. The EC50 in series [2] stood at 375 nM. Further, the figures for the metabolised at 0.25 h, 1 µM in series [3] and in series [4] were 50% and 8%, respectively.

As to `O=C1N(c2cccc(F)c2)CCc2nc(COc3ccccc3)cn21`, the Emax in series [1] is 82%. The EC50 in series [2] is 218 nM. Besides, the metabolised at 0.25 h, 1 µM amounted to 78% in [3] and 20% in [4].

As to `O=C1N(c2ccc(F)cc2)CCc2nc(COc3ccccc3)c(Cl)n21`, the figures for the IC50 in series [5] (read-out: pIC50 (converted)) and in series [6] were 132 nM and 133 nM, respectively.
